Test results: publication PMC3180826 (ACS chemical neuroscience, 2010)

Key:
[1] = Plasma-brain exposure profile PK study; assay type: in vivo; conditions: rat
In short: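 Test compound was dissolved in sterile water at 5 mg/mL and dosed at 10 mg/kg ip in male Sprague–Dawley rats (225–250 g). Plasma and brain were collected at 0.5, 1, 2, 4 and 8 h, with three rats per time point. Brains were homogenized 1:3 in PBS, and samples were extracted by acetonitrile/0.1% formic acid precipitation with internal standard. Quantification was by LC-MS/MS SRM (10–2000 ng/mL calibration), with noncompartmental analysis.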

[2] = biological target: T1, hM5 (Homo sapiens, UniProt P08912); assay: Calcium mobilization assay, agonist mode, M5; assay type: cell-based; conditions: up to 30 μM
T1 sequence (P08912 1-532): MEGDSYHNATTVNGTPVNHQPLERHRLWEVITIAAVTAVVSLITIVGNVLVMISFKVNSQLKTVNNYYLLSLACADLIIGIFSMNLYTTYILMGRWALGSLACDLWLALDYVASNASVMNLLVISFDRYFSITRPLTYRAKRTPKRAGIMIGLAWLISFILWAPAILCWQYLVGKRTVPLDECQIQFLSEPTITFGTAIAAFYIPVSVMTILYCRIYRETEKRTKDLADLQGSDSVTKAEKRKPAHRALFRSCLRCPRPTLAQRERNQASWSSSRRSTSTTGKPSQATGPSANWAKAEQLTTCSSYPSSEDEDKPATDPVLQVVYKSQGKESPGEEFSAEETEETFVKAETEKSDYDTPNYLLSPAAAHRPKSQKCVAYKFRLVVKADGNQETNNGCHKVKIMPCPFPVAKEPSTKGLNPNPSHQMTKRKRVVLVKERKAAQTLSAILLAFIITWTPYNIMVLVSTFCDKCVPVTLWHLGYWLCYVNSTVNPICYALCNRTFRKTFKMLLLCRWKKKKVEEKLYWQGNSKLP
In short: (§1)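 CHO-K1 cells stably expressing hM2/Gqi5 or rM4/Gqi5 (6 × 10^4 cells/well), or hM3 or hM5 (5 × 10^4 cells/well), were cultured overnight at 37 °C in 5% CO2. Cells were loaded with 2 μM Fluo-4 AM for 1 h at 37 °C in HBSS with 20 mM HEPES and 2.5 mM probenecid, pH 7.4. Eight-point test compound concentration series were added at 19 s of a 130 s read. Calcium flux was read as fluorescence fold over basal.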

[3] = biological target: T2, rM4 (Rattus norvegicus, UniProt P08485); assay: Calcium mobilization assay, agonist mode, M4; assay type: cell-based; conditions: up to 30 μM
T2 sequence (P08485 1-478): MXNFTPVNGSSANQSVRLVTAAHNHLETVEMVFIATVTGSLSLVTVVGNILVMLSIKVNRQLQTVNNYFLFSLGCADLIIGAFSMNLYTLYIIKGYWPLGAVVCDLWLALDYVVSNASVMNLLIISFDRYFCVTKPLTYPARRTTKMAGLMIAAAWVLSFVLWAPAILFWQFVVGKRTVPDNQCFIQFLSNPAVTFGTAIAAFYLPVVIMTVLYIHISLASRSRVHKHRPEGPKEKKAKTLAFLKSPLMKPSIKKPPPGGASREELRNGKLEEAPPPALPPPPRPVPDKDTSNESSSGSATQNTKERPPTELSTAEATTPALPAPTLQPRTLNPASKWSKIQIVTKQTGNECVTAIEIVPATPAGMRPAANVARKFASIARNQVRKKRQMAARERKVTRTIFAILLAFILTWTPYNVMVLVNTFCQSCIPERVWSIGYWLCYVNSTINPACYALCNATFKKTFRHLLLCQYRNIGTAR
In short: as §1

[4] = biological target: T3, M2 (Homo sapiens, UniProt P08172); assay: [3H]-NMS competition binding, M2 CHO membranes; conditions: concentrations well above those required to fully activate M1
T3 sequence (P08172 1-466): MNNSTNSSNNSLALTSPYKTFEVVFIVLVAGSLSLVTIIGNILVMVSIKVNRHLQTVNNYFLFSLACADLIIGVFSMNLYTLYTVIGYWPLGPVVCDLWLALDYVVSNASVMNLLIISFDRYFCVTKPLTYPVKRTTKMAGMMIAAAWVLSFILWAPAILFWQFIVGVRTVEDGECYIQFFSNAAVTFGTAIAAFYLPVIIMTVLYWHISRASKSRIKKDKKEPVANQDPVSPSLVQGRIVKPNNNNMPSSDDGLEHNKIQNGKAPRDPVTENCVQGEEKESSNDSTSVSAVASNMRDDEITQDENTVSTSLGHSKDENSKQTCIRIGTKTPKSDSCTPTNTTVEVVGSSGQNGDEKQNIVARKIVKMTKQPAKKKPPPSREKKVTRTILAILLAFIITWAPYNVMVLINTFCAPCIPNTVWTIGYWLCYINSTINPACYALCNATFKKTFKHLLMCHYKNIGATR

[5] = biological target: T4, M5 (Homo sapiens, UniProt P08912); assay: [3H]-NMS competition binding, M5 CHO membranes; conditions: concentrations well above those required to fully activate M1
T4 sequence (P08912 1-532): T1 sequence (P08912 1-532)

[6] = biological target: hM3 (Homo sapiens, UniProt P20309); assay: Calcium mobilization assay, agonist mode, M3; assay type: cell-based; conditions: up to 30 μM
hM3, sequence (P20309 whole entry): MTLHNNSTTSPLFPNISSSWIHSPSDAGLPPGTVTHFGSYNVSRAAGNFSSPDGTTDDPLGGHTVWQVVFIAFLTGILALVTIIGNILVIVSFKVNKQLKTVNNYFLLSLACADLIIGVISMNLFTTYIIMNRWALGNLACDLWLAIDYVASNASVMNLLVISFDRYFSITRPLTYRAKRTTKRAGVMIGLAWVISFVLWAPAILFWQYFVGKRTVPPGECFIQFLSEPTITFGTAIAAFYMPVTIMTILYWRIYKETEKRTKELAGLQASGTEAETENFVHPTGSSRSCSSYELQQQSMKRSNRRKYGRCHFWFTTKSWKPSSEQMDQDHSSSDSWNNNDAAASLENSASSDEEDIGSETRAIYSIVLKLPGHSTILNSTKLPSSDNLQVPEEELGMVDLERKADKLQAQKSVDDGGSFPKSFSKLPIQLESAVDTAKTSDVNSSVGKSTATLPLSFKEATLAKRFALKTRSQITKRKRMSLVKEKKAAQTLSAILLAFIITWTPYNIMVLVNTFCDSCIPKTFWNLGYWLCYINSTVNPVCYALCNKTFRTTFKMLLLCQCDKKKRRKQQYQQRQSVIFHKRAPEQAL
In short: as §1

[7] = biological target: M3 (Homo sapiens, UniProt P20309); assay: [3H]-NMS competition binding, M3 CHO membranes; conditions: concentrations well above those required to fully activate M1
M3, sequence (P20309 whole entry): as above

[8] = biological target: T5, rM1 E397D (Rattus norvegicus, UniProt P08482, E397D); assay: Calcium mobilization, rM1 E397D mutant CHO-K1 cells; assay type: cell-based; conditions: compared with wt rM1
T5 sequence (P08482 1-460 E397D): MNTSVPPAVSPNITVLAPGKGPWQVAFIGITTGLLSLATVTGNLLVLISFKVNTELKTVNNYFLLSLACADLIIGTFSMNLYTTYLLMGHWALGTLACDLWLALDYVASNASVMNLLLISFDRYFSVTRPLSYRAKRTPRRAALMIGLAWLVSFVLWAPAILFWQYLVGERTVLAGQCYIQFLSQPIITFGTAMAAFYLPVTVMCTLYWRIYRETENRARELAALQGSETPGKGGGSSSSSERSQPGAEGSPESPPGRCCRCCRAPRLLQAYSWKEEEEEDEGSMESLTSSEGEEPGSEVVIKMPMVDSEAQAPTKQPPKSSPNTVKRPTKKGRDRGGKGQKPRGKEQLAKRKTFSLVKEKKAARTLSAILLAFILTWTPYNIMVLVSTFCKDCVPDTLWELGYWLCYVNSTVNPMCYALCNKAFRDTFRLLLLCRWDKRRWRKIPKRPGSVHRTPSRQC
In short: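 CHO-K1 cells were transiently transfected overnight at 37 °C with 10 μg of mutant rat M1 cDNA in pcDNA3.1+ using Fugene 6, then plated for the calcium assay. They were loaded with 2 μM Fluo-4 AM for 1 h at 37 °C in HEPES/probenecid-buffered HBSS, pH 7.4. Test compound dose–response series were added at 19 s. Calcium mobilization was measured as fluorescence increase over basal.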

[9] = biological target: T6, M4 (Rattus norvegicus, UniProt P08485); assay: [3H]-NMS competition binding, M4 CHO membranes; conditions: concentrations well above those required to fully activate M1
T6 sequence (P08485 1-478): T2 sequence (P08485 1-478)

In the case of `CCOC(=O)N1CCC(NCCNC(=O)c2ccccc2)CC1` [VU0184670, ethyl 4-(2-benzamidoethylamino)piperidine-1-carboxylate], the brain level ([1]; 10 mg/kg i.p., brain) is reported as 14490.12 ± 2663.82 ng/mL, the plasma level ([1]; 10 mg/kg i.p., plasma) is reported as 311.86 ± 20.77 ng/mL and the central penetrance ([1]; i.p. administration) is reported as “centrally-penetrant”. For the same compound, the “agonist activity at M5” value [2] was “no activity”, the “agonist activity at M4” value [3] was “no activity” and the “reduction of [3H]-NMS binding to M2” value [4] was “did not reduce”. For the same compound, the “reduction of [3H]-NMS binding to M5” value [5] was “did not reduce”, the “agonist activity at M3” value [6] was “no activity” and the “reduction of [3H]-NMS binding to M3” value [7] was “did not reduce”. The “functional potency at E397D mutant” value [8] was “Not much potency appeared to be lost” and the “reduction of [3H]-NMS binding to M4” value [9] was “did not reduce”.
